XBP1 UPR activ = adaptive UPR (XBP1) activation. CHO-XBP1 luciferase reporter, IRE1-XBP1 UPR activation, luminescence; percent of tunicamycin response, DMSO as zero. activation, % at 20 µM. actives 0.33% (n = 330,000). AID 463104;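 active means versus positive control, 20 µM dose yields 30% or more activation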;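 further: 100% = tunicamycin at 10 µg/mL and 0% = DMSO only wells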
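Assay system: CHO-XBP1 luciferase reporter cells; Schedule: 6 h treatment, 37 °C; Detection: glow luminescence from Steady-Glo reagent; Benchmarks: high control tunicamycin 10 µg/mL final, low control DMSO vehicle only.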
TLR9-MyD88 block = blocks human TLR9 binding to MyD88 | Q9NR96+Q99836 | CHO BLA complementation TLR9-MyD88, CCF4 FRET ratio | inhibition, % at 4.98 µM | actives 0.21% (n = 340,000);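 active means inhibition above the mean over all tested compounds plus 3 SD, cut at about 21% in these data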;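 further: 0% = DMSO only wells and 100% = clavulanate BLA inhibitor control wells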
UPR CHOP act = activators of apoptotic arm of unfolded protein response (CHOP); AID 449763; activation, % at 10 µM; CHO-CHOP luciferase reporter, UPR activation, luminescence; percent of tunicamycin response over DMSO baseline; actives 0.34% (n = 330,000);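 active means at 10 µM dose, activation of 40% or more, normalized to positive control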;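 further: 100% = tunicamycin at 10 µg/mL and 0% = DMSO alone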
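assay system = CHO CHOP reporter cells | amount = 500 CHO-CHOP cells per well | buffer or medium = F12 with 10% FBS | incubation = 16-18 h cell attachment, then 6 h compound exposure, 37 °C | detection = luminescence read with Steady-Glo | read-out = percent activation relative to tunicamycin control | controls = tunicamycin high control, DMSO low control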
NOD2-RIPK2 inh = NOD2-RIPK2 protein interaction inhibition | O43353 | CHO BLA complementation NOD2-RIPK2, CCF4 ratio | actives 0.38% (n = 360,000) | inhibition, % at 4.98 µM; in the data active means inhibition above about 21%;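 further: 0% = vehicle only and 100% = reference blocker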
Target sequence (O43353 whole entry, looked up): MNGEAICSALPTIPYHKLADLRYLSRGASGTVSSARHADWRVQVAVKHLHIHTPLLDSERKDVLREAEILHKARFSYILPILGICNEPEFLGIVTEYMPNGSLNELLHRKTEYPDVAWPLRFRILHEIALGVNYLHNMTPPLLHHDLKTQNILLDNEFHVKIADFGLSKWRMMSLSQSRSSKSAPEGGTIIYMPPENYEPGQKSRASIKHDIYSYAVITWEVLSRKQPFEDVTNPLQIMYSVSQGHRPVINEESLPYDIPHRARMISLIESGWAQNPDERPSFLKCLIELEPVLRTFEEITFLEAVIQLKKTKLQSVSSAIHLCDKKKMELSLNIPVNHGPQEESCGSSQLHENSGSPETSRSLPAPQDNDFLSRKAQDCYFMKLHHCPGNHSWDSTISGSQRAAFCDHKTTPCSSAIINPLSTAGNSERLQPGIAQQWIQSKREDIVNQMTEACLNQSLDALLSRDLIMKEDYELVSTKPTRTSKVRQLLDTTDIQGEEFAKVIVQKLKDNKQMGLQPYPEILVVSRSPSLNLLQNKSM
CHOP inhibitor = CHOP inhibition in unfolded protein response | inhibition, % at 10 µM | actives 3.8% (n = 220,000) | AID 2732 | CHO-K1 CHOP-promoter luciferase, tunicamycin-induced, 15-18 h;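 active means compounds that reduced the stress-induced luciferase reporter signal by more than about 70% of percent inhibition, limit read from the data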;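 further: 0% = tunicamycin plus vehicle and 100% = wells without tunicamycin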
TLR4-MyD88 BLA = blocks binding of human TLR4 to MyD88; O00206+Q99836; HeLa CL3-4 TLR4/MyD88 BLA complementation, FRET ratio; inhibition, % at 8.4 µM; actives 0.18% (n = 200,000); AID 861; in the data active means inhibition above about 25%;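 further: 0% = vehicle and 100% = reference inhibitor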
CHOP confirm = confirmation of CHOP induction inhibitors. CHO-CHOP promoter luciferase reporter, tunicamycin-induced, luminescence. inhibition, % at 10 µM. actives 45% (n = 2,100). shares compounds with CHOP inhibitor;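 active means mean of three repeat readings of reporter signal inhibition above a set limit, cut at about 70% in these data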;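 further: 0% = tunicamycin plus vehicle and 100% = wells lacking tunicamycin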
Active calls of the source: *; · = no result shown. The full list was thinned out, with hits kept by preference.

SMILES | XBP1 UPR activ | TLR9-MyD88 block | UPR CHOP act | NOD2-RIPK2 inh | CHOP inhibitor | TLR4-MyD88 BLA | CHOP confirm
Cc1nc(C)c(-c2csc(Nc3ccc(Cl)cn3)n2)s1 | · | -2 | · | -6 | · | · | ·
COC(=O)c1cn(Nc2ncc(C(F)(F)F)cc2Cl)c(=O)c2ccccc12 | 0 | 5 | -1 | 3 | 99* | -2 | 10
Cc1c(C(=O)OCC(=O)N2CC(=O)Nc3ccccc32)oc2ccc(Br)cc12 | 12 | 5 | 0 | -10 | 104* | 1 | 1
CN1CCN(CCCNC(=O)c2ccc(/C=C3\Oc4ccccc4N(Cc4ccccc4F)C3=O)cc2)CC1 | 3 | 2 | 4 | 14 | · | · | ·
Nc1cccc2c1C(=O)N(C(=O)/C=C/c1cccc(F)c1)C2=O | 3 | -9 | 14 | 5 | 103* | 20 | 127*
Cn1c(SCC(=O)N2CCCCCC2)nc2c(c1=O)SCC2 | -3 | 5 | 0 | -7 | · | · | ·
COc1ccc(-n2c(-c3cc(-c4ccccc4)sc3N)n[nH]c2=S)cc1 | 1 | 4 | 1 | 2 | 100* | · | 8
CCc1cc(SC#N)cc(CC)c1NC(=O)CCl | 1 | 2 | 4 | 11 | 97* | 6 | 43
COc1ccc(CC(=O)Nc2cccc(-c3nnc(-c4cccc(C)c4)o3)c2)cc1OC | -7 | -3 | -5 | -6 | · | -2 | 113*
O=S(=O)(c1ccc(NC(=S)N2CCCCC2CO)cc1)N1CCOCC1 (centres undefined) | · | 11 | · | -1 | · | · | ·
Cc1ccc2nc(NC(=O)CCn3c(=O)sc4ccccc43)sc2c1 | -2 | 10 | 3 | -7 | 98* | 0 | 2
O=C1CC(c2ccco2)CC(O)=C1C=Nc1ccccc1-c1ccccc1 (centres undefined) | -7 | 0 | 2 | 8 | 104* | -5 | 95*
Cc1cc(C)n(-c2nc3ccccc3nc2N2CCCCCC2)n1 | 0 | 5 | -1 | 5 | 96* | 1 | 36
COc1ccc(NC(=O)CCC(=O)c2cc(C)sc2C)cc1 | 0 | -3 | 0 | -6 | · | · | ·
O=C1NC[C@@H](CCCCN2C[C@H](Cc3ccc(O)cc3)N(CC3CCCCC3)C(=O)C2=O)N(Cc2ccccc2)C1=O | · | · | · | 0 | · | · | ·
CCc1cc2c(=O)c(-c3nc4ccccc4n3C)c(C)oc2cc1OC(C)=O | -7 | -7 | -2 | -9 | · | · | ·
CCN1/C(=C/C(C)=C/c2sc3ccccc3[n+]2CC)Sc2ccccc21 | -11 | 2 | -9 | 4 | 110* | 5 | 141*
Cc1cc(C)c(NC(=O)CSc2nc3ccc(NC(=O)CSc4nnnn4-c4ccccc4)cc3s2)c(C)c1 | 5 | -5 | 2 | 14 | 98* | 7 | 38
O=C1c2ccccc2S(=O)(=O)c2cc(N3CCC4(CC3)OCCO4)ccc21 | 8 | · | 8 | · | · | · | ·
Nn1c(SCC(=O)Nc2ccc(OC(F)F)cc2)nnc1-c1ccco1 | 5 | -6 | 0 | 0 | · | · | ·
Clc1ccc(N=NN2CCOCC2)cc1 | 5 | 2 | 3 | 0 | 4 | · | ·
Cc1cc(C)nc(SC2CCCCC2NS(=O)(=O)c2ccccc2)n1 (centres undefined) | 0 | -3 | 0 | -5 | -6 | -3 | ·
Cc1cc(=O)[nH]c(N=N/C(=N/Nc2ccccc2C)c2ccccc2)n1 | 7 | 1 | -1 | -8 | 103* | 3 | 43
COc1ccc2sc3c(=O)[nH]c4ccccc4c3c2c1 | 1 | -6 | -1 | -2 | 97* | 11 | 46
COc1ccc(N2CCN(S(=O)(=O)CCNC(=O)c3cccs3)CC2)cc1 | 4 | 6 | -1 | -7 | · | · | ·
SMILES | XBP1 UPR activ | TLR9-MyD88 block | UPR CHOP act | NOD2-RIPK2 inh | CHOP inhibitor | TLR4-MyD88 BLA | CHOP confirm
N#Cc1c(N)nc2c(c1-c1ccccc1)CCCC2 | 3 | 1 | 0 | 0 | 27 | -11 | ·
O=C(O)CCCNC(=O)c1nn(Cc2ccccc2)c(=O)c2ccccc12 | 6 | -4 | 2 | 4 | · | · | ·
CC(C)NC(=O)NC(=O)COC(=O)c1ccc([N+](=O)[O-])cc1Cl | -2 | 2 | 0 | -12 | -5 | 1 | ·
Cc1ccc(C(=O)N/C(=C\c2ccccc2F)c2nc(=S)[nH][nH]2)cc1 | -2 | 8 | 6 | -3 | 50 | 13 | ·
Cc1ccc(S(=O)(=O)/N=C2/C=C(Sc3ncn[nH]3)C(=O)c3ccccc32)cc1 | · | 4 | · | -9 | 108* | -6 | 108*
O=S(=O)(c1ccc(Cl)cc1)c1cnc(-c2cccnc2)nc1-c1ccccc1 | 1 | -2 | 1 | -8 | 99* | 0 | 12
COC(=O)c1cc2cc(NS(=O)(=O)c3ccc(C)cc3)ccc2s1 | 1 | 10 | -1 | 7 | 103* | -3 | 14
CCOC(=O)c1c(C)[nH]c(C(=O)COC(=O)c2[nH]c(C)c(C(C)=O)c2C)c1C | -2 | -7 | -2 | 6 | 97* | 8 | 83*
COc1ccc(N2C(=O)CC(Sc3nnc(-c4ccccc4)o3)C2=O)cc1 (centres undefined) | -7 | 4 | -10 | 6 | 109* | 1 | 5
CC(C)(CN1CCCCC1)NS(=O)(=O)c1ccc(Cl)cc1 | -2 | -2 | -1 | -6 | 24 | 2 | ·
Cc1cc(C)nc(-n2cc(C(=O)c3cc(F)ccc3O)cn2)n1 | 0 | -8 | 0 | -10 | 97* | 0 | 27
CN(C)S(=O)(=O)c1ccc(C(=O)OCC(=O)Nc2sc3c(c2C#N)CCCCC3)cc1 | 0 | -29 | 4 | -8 | -31 | -2 | ·
CNCC(O)COc1ccccc1 (centres undefined) | 2 | -5 | -1 | 4 | 104* | 1 | 5
COc1cccc(C(=O)NCCNC(=O)c2ccco2)c1 | 4 | 0 | 0 | 2 | · | · | ·
CCCOc1cccc(-c2cc(C(=O)N/N=C/c3cccnc3)c3ccccc3n2)c1 | -1 | 12 | 3 | -1 | · | · | ·
O=C(Nc1ccc(-c2cc3ccccc3oc2=O)c(Cl)c1)c1cccnc1 | 1 | 7 | -1 | -6 | 33 | -7 | ·
O=C(c1cc2ccccc2oc1=O)N(c1ccc(Cl)cc1)C1C=CS(=O)(=O)C1 (centres undefined) | -5 | -2 | -3 | -1 | 19 | -18 | ·
O=C1C2C3C=CC(CO)(O3)C2C(=O)N1c1ccccc1-c1ccccc1 (centres undefined) | -5 | 5 | 8 | 81* | · | 2 | -27
CCN(CC)S(=O)(=O)c1ccc(N2CCCCC2)c(NC(=O)/C(C#N)=C/c2ccc(OC)cc2)c1 | -1 | -6 | 1 | -8 | 13 | 3 | ·

Bioassay records as filed in PubChem BioAssay.
